For one compound, Activity results are on record in ChEMBL document CHEMBL4354843, “Structure-Based Design of a Potent and Selective Covalent Inhibitor for SRC Kinase That Targets a P-Loop Cysteine” (J Med Chem, 2020).

Test [1] has as its target Ribosomal protein S6 kinase beta-1 (Homo sapiens) (UniProt P23443). Description: Binding affinity to wild-type human partial length S6K1 (M1 to S421 residues) expressed in mammalian expression system assessed as residual binding level at 1 uM by Kinomescan method relative to control.
For test [2], the target named is Macrophage-stimulating protein receptor (Homo sapiens) (UniProt Q04912). The test is described as follows: Binding affinity to wild-type human partial length MST1R (I1057 to L1363 residues) expressed in bacterial expression system assessed as residual binding level at 1 uM by Kinomescan method relative to control.
Sequence of Macrophage-stimulating protein receptor (Homo sapiens) (Q04912 25-304 limits assumed): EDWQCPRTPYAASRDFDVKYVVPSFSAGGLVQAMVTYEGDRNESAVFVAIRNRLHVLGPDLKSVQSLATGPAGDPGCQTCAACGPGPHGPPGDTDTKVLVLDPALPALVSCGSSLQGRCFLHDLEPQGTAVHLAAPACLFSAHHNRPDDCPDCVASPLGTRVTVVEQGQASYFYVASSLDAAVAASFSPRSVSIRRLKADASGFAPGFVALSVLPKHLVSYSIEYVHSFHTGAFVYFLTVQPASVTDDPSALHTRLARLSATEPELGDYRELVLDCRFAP
Sequence of Macrophage-stimulating protein receptor (Homo sapiens) (Q04912 310-1400 limits assumed): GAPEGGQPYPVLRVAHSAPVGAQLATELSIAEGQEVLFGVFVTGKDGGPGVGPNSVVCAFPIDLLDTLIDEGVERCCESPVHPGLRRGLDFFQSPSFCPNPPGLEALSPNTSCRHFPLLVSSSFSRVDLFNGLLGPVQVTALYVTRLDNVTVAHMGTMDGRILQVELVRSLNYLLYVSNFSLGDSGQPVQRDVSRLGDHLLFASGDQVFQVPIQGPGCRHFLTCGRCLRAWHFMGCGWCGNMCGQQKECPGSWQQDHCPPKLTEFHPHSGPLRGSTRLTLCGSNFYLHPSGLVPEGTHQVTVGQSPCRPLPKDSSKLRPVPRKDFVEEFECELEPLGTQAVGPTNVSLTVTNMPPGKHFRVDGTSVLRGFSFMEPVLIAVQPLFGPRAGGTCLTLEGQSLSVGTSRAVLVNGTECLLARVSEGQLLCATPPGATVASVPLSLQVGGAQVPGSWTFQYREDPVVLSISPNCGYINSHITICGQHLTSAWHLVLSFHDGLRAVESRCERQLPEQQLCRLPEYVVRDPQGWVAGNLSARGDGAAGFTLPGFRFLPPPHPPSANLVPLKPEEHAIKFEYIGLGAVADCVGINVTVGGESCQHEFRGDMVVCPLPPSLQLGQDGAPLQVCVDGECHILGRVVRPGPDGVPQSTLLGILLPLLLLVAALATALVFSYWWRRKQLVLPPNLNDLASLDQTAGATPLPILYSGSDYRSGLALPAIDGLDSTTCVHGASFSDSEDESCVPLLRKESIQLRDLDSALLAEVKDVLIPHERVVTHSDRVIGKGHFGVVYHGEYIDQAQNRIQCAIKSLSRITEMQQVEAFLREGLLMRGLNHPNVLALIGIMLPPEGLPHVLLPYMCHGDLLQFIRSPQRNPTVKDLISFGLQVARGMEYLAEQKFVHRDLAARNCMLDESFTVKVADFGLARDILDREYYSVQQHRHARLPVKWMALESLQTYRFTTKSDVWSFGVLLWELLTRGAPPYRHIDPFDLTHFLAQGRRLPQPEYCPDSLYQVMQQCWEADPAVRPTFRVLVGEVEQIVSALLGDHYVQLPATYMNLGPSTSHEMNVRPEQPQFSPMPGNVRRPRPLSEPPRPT
The target of test [3] is Serine/threonine-protein kinase ICK (Homo sapiens) (UniProt Q9UPZ9). The test is described as follows: Binding affinity to wild-type human partial length ICK (M1 to P314 residues) expressed in mammalian expression system assessed as residual binding level at 1 uM by Kinomescan method relative to control. Summed up:
(§1)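 Active-site-directed competition binding panel of 468 kinases (KinomeScan), compound at 1 μM. The read-out is kinase remaining bound, given as a percentage of the DMSO control. […]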

Test [4] has as its target Casein kinase II subunit alpha (Homo sapiens) (UniProt P68400). Description: Binding affinity to wild-type human full length CSNK2A1 (M1 to Q391 residues) expressed in mammalian expression system assessed as residual binding level at 1 uM by Kinomescan method relative to control. The method in brief: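 KinomeScan, an active site-directed competition binding panel of 468 kinases. The test compound was at 1 μM. The readout is remaining kinase binding as a percentage of the DMSO control. Scores above 35% were treated as weak binding and not listed.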

In test [5] the target is Non-receptor tyrosine-protein kinase TYK2 (Homo sapiens) (UniProt P29597). Description: Binding affinity to wild-type human partial length TYK2 JH1 catalytic domain (V877 to C1187 residues) expressed in mammalian expression system assessed as residual binding level at 1 uM by Kinomescan method relative to control.
For test [6], the target named is Vascular endothelial growth factor receptor 3 (Homo sapiens) (UniProt P35916). The test is described as follows: Binding affinity to wild-type human partial length FLT4 (E821 to E1196 residues) expressed in bacterial expression system assessed as residual binding level at 1 uM by Kinomescan method relative to control.
For test [7], the target named is Tyrosine-protein kinase Fgr (Homo sapiens) (UniProt P09769). The test is described as follows: Binding affinity to wild-type human partial length FGR (L233 to T529 residues) expressed in bacterial expression system assessed as residual binding level at 1 uM by Kinomescan method relative to control. The method in brief: as §1
Sequence of Tyrosine-protein kinase Fgr (Homo sapiens) (P09769 2-529 limits assumed): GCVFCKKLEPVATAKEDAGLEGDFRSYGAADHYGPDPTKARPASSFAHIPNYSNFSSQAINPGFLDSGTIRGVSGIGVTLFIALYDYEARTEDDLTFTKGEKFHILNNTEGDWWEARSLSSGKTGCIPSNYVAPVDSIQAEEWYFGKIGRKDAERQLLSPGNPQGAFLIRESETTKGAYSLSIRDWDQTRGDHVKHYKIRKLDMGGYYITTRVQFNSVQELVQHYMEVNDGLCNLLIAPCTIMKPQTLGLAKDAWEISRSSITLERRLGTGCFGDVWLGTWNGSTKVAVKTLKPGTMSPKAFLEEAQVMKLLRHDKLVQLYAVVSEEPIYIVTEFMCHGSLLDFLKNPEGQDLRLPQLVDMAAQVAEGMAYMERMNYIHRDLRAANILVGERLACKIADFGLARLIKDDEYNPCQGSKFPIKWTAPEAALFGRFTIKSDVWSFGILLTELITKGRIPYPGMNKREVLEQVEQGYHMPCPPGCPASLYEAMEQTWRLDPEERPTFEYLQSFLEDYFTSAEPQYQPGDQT
The target in test [8] is Citron Rho-interacting kinase (Homo sapiens) (UniProt O14578). The test is described as follows: Binding affinity to wild-type human partial length CIT (M68 to E432 residues) expressed in bacterial expression system assessed as residual binding level at 1 uM by Kinomescan method relative to control.
The target of test [9] is Protein-tyrosine kinase 6 (Homo sapiens) (UniProt Q13882). The test is described as follows: Binding affinity to wild-type human partial length BRK (L166 to T451 residues) expressed in bacterial expression system assessed as residual binding level at 1 uM by Kinomescan method relative to control.
Sequence of Protein-tyrosine kinase 6 (Homo sapiens) (Q13882 whole entry, looked up, the tested form may be a part): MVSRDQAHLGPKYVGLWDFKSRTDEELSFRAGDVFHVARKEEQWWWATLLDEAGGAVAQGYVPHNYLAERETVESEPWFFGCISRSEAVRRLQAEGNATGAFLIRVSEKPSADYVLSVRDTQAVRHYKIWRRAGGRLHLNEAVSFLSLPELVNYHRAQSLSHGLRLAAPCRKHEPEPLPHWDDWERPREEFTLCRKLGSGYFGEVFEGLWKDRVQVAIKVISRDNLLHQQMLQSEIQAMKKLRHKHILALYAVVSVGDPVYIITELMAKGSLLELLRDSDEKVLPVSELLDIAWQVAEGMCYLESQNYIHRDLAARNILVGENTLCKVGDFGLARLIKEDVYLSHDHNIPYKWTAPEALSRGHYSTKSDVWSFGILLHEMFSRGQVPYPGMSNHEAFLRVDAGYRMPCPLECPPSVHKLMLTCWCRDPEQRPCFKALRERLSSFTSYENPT
Test [10] has as its target Fibroblast growth factor receptor 3 (Homo sapiens) (UniProt P22607). Description: Binding affinity to wild-type human partial length FGFR3 (R442 to S771 residues) expressed in bacterial expression system assessed as residual binding level at 1 uM by Kinomescan method relative to control.
Test [11] has as its target Serine/threonine-protein kinase STK11 (Homo sapiens) (UniProt Q15831). Description: Binding affinity to wild-type human full length LKB1 (M1 to Q433 residues) expressed in bacterial expression system assessed as residual binding level at 1 uM by Kinomescan method relative to control. Summed up:
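Active-site-directed KinomeScan competition binding panel covering 468 kinases, compound tested at 1 μM. Each readout is the kinase signal remaining with compound, expressed as a percentage of the DMSO control. […]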

In test [12] the test system is Phosphatidylinositol 4,5-bisphosphate 3-kinase catalytic subunit alpha isoform (Homo sapiens), P42336 [I800L]. The test is described as follows: Binding affinity to human partial length PIK3CA I800L mutant (R108 to N1068 residues) expressed in mammalian expression system assessed as residual binding level at 1 uM by Kinomescan method relative to control. The method in brief:
(§2)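 KinomeScan active site-directed competition binding panel (468 kinases), compound tested at 1 μM. Result expressed as remaining kinase signal versus DMSO control (percent of control).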

Test [13] deals with Serine/threonine-protein kinase MRCK beta (Homo sapiens) (UniProt Q9Y5S2). The test is described as follows: Binding affinity to wild-type human partial length MRCKB (L56 to S417 residues) expressed in bacterial expression system assessed as residual binding level at 1 uM by Kinomescan method relative to control.
Test [14] has as its target Calcium/calmodulin-dependent protein kinase type 1D (Homo sapiens) (UniProt Q8IU85). Description: Binding affinity to wild-type human partial length CAMK1D (M1 to K299 residues) expressed in bacterial expression system assessed as residual binding level at 1 uM by Kinomescan method relative to control.
In test [15] the test system is Receptor-type tyrosine-protein kinase FLT3 (Homo sapiens), P36888 [K663Q]. The test is described as follows: Binding affinity to human partial length FLT3 K663Q mutant (V592 to Y969 residues) expressed in bacterial expression system assessed as residual binding level at 1 uM by Kinomescan method relative to control. Summed up: as §2
Test [16] deals with Phosphorylase b kinase gamma catalytic chain, skeletal muscle/heart isoform (Homo sapiens) (UniProt Q16816). The test is described as follows: Binding affinity to wild-type human full length PHKG1 (M1 to Y387 residues) expressed in bacterial expression system assessed as residual binding level at 1 uM by Kinomescan method relative to control. Summed up: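 Active-site-directed competition binding panel (KinomeScan) covering 468 kinases. Test agent was screened at 1 μM. The read-out is the remaining kinase signal expressed relative to a DMSO control. Scores above 35%, taken as weak binding, were not reported.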
Sequence of Phosphorylase b kinase gamma catalytic chain, skeletal muscle/heart isoform (Homo sapiens) (Q16816 whole entry, looked up, the tested form may be a part, canonical isoform): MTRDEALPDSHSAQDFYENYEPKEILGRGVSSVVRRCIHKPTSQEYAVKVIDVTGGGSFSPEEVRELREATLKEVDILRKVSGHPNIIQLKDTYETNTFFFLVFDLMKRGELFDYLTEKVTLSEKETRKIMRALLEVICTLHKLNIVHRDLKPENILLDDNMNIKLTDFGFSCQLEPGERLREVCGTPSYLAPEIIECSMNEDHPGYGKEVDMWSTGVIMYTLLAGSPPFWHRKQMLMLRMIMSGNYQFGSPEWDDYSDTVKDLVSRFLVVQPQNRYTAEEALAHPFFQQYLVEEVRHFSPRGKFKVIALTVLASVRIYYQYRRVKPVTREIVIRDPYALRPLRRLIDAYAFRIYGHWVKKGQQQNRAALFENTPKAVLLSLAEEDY

Test [17] addresses Homeodomain-interacting protein kinase 3 (Homo sapiens) (UniProt Q9H422). The test is described as follows: Binding affinity to wild-type human partial length HIPK3 (M153 to N562 residues) expressed in mammalian expression system assessed as residual binding level at 1 uM by Kinomescan method relative to control. The method in brief: as §1
The subject of test [18] is Tyrosine-protein kinase ABL1 (Homo sapiens), P00519 [T315I]. The test is described as follows: Binding affinity to human non-phosphorylated ABL1 T315I mutant (S229 to K512 residues) expressed in mammalian expression system assessed as residual binding level at 1 uM by Kinomescan method relative to control. Summed up: as §2
The target in test [19] is Focal adhesion kinase 1 (Homo sapiens) (UniProt Q05397). The test is described as follows: Binding affinity to wild-type human partial length FAK (D402 to R696 residues) expressed in bacterial expression system assessed as residual binding level at 1 uM by Kinomescan method relative to control.
Test [20] addresses Ephrin type-A receptor 2 (Homo sapiens) (UniProt P29317). Description: Binding affinity to wild-type human partial length EPHA2 (T593 to V891 residues) expressed in bacterial expression system assessed as residual binding level at 1 uM by Kinomescan method relative to control.
The target of test [21] is Serine/threonine-protein kinase Sgk1 (Homo sapiens) (UniProt O00141). Description: Binding affinity to wild-type human partial length SGK (I60 to L431 residues) expressed in mammalian expression system assessed as residual binding level at 1 uM by Kinomescan method relative to control.
Sequence of Serine/threonine-protein kinase Sgk1 (Homo sapiens) (O00141 whole entry, the tested form may be a part): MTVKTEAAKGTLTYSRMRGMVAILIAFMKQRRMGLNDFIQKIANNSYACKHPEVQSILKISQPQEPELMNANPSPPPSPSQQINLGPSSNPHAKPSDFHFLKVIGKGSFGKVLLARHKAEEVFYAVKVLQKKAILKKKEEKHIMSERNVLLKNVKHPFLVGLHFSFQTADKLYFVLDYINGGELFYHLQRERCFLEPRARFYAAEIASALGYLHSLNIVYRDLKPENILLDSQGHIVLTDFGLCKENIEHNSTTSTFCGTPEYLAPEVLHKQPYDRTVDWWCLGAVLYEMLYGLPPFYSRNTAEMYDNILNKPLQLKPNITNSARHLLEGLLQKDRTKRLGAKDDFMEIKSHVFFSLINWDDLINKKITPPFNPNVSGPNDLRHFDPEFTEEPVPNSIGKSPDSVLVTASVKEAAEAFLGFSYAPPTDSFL

Structures are written as SMILES.

Sequence of Ephrin type-A receptor 2 (Homo sapiens) (P29317 whole entry, the tested form may be a part): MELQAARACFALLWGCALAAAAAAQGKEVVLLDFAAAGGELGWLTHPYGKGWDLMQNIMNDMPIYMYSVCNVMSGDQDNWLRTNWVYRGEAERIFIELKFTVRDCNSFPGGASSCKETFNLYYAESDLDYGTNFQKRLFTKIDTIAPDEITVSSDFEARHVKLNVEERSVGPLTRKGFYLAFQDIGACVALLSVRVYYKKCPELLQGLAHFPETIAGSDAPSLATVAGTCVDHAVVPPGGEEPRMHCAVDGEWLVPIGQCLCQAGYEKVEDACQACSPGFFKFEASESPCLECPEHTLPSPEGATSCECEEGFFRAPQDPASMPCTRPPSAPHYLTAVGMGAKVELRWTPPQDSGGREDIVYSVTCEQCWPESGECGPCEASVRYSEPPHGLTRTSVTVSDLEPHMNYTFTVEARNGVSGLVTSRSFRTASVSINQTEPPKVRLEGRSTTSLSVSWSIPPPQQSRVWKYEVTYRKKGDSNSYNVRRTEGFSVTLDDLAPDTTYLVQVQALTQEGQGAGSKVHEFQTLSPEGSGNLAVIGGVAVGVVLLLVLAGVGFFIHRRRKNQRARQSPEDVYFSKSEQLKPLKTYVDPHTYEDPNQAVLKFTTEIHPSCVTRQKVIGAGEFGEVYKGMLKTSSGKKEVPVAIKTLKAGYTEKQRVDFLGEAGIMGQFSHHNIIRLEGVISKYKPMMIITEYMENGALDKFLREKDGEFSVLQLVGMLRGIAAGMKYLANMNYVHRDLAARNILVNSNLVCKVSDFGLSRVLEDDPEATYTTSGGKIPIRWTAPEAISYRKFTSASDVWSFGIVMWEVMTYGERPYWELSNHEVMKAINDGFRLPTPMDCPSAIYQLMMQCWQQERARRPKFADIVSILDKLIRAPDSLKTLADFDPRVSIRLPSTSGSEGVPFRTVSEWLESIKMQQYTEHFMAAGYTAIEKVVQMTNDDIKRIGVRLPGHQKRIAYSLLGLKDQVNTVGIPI
Sequence of Casein kinase II subunit alpha (Homo sapiens) (P68400 whole entry, looked up, the tested form may be a part): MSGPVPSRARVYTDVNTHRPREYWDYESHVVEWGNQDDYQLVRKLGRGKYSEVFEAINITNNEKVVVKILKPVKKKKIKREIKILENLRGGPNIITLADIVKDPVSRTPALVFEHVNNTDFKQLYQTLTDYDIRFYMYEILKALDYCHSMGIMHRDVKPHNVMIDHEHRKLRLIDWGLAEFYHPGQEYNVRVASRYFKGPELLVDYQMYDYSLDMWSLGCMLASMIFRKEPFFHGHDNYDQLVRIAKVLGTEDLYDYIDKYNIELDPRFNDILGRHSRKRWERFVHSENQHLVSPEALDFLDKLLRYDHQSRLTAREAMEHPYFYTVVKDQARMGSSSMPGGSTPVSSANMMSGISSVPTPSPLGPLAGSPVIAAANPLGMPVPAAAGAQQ
Sequence of Calcium/calmodulin-dependent protein kinase type 1D (Homo sapiens) (Q8IU85 whole entry, looked up, the tested form may be a part): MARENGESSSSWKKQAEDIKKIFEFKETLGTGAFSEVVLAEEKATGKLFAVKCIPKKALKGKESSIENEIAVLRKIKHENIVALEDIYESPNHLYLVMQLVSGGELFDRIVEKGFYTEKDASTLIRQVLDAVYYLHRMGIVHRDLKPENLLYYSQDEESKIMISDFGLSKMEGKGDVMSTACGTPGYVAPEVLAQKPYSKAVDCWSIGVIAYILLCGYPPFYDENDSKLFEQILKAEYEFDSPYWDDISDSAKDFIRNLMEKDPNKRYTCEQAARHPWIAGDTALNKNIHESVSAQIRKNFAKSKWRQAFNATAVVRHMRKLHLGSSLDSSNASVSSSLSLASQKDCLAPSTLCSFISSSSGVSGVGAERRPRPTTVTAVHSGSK

As to `C=CC(=O)Nc1ccccc1Nc1nc(Nc2ccc(N3CCN(C)CC3)cc2)ncc1C(=O)Nc1c(C)cccc1Cl`, the Activity in test [1] is 95%; in test [2], 100%; in test [3], 96%; in [4] it was 68%; in test [5], 100%; in test [6], 100%. The Activity was found to be 30% in [7]; 100% in test [8]; 100% in [9]; 100% in test [10]; 100% in test [11]; 86% in test [12]. Besides, the Activity in test [13] is 100%; in test [14] it was 100%; in test [15], 100%; in test [16] it was 100%; in [17] it was 99%; in [18], 100%. Moreover, the Activity in [19] came out at 100%; in [20], 100%; in test [21], 95%.
